In ChEMBL document CHEMBL4616636, “A new series of aryl sulfamate derivatives: Design, synthesis, and biological evaluation” (Bioorg Med Chem, 2020):

Experiments:
[1] = target: T1, Steryl-sulfatase (Homo sapiens) (UniProt P08842); assay: Inhibition of steroid sulfatase in human JEG3 cell lysates at 10 uM using [3H] E1S as substrate after 1 hr by scintillation spectrometry analysis relative to control; assay type: cell-free; details: JEG-3
T1 sequence (whole entry): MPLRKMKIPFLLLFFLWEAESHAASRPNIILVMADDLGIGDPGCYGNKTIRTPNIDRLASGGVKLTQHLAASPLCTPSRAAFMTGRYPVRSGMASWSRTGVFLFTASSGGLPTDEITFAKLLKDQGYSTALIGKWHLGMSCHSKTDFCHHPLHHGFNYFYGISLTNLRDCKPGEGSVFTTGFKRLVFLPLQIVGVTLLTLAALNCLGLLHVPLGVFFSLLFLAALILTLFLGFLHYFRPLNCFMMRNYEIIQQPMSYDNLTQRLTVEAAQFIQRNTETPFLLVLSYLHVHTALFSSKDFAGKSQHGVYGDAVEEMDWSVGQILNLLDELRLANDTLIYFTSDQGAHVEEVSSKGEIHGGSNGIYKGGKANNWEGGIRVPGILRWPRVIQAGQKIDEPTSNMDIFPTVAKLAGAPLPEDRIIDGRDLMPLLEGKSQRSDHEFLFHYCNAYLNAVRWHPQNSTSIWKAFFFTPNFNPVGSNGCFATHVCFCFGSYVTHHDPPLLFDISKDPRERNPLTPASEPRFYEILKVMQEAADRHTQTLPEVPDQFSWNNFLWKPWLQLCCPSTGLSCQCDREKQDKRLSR
Method in brief: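 JEG-3 placental choriocarcinoma lysate (125 µg protein/mL) incubated 1 h with inhibitor at 10 µM and [3H]E1S brought to 20 µM with unlabelled E1S. Estrone product extracted into toluene, [14C]E1 used to correct for losses, 3H/14C counted by scintillation. Reported as % inhibition versus untreated control, mean ± SEM, n=3.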

T47D = assay: Antiproliferative activity against human T47D cells assessed as reduction in cell proliferation measured after 5 days in presence of estradiol sulfate by crystal violet staining based assay; assay type: functional; details: 120 h
Method in brief: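 T-47D cells kept in EMEM with pyruvate, gentamycin, bicarbonate and 10% FBS at 37 °C, 5% CO2. After 3 days of growth, medium swapped for one with compound, 100 nM estradiol sulfate and 10% charcoal-stripped FBS, then 5 days of incubation. Glutaraldehyde fixation, crystal violet stain, ethanol elution, OD at 578 nm. IC50 reported as mean ± SEM of triplicate assays.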

Steryl-sulfatase [2] = target: T2, Steryl-sulfatase (Homo sapiens, UniProt P08842); assay: Inhibition of steroid sulfatase in human JEG3 cell lysates using [3H] E1S as substrate after 1 hr by scintillation spectrometry analysis; assay type: cell-free, JEG-3
T2 sequence (P08842 whole entry): T1 sequence (whole entry)
Method in brief: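 Estrone taken into toluene, recovery corrected with [14C]E1, scintillation counting. E1S hydrolysed calculated from 3H counts and substrate specific activity, and IC50 derived from the dose-response.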

Steryl-sulfatase [3] = target: T2, Steryl-sulfatase; assay: Inhibition of steroid sulfatase in human JEG3 cells using [3H] E1S as substrate incubated for 20 hrs by scintillation spectrometry analysis; assay type: cell-based, JEG-3
Method in brief: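 Intact JEG-3 monolayers incubated 20 h at 37 °C in serum-free EMEM with [3H]E1S (5 pmol, 60 Ci/mmol), with or without inhibitor at 10 µM. Estrone in the medium separated from E1S by toluene partition, [14C]estrone used to correct for procedural losses. E1S hydrolysed calculated from scintillation counts.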

| inhibition [1] | IC50 (T47D) | IC50 (Steryl-sulfatase [2]) | IC50 (Steryl-sulfatase [3]) | SMILES |
| --- | --- | --- | --- | --- |
| 72.7% |  |  |  | COc1ccc(C(=O)Nc2ccc(OS(N)(=O)=O)cc2)cc1 |
| 86.3% |  |  |  | NS(=O)(=O)Oc1ccc(NC(=O)C23CC4CC(CC(C4)C2)C3)cc1F |
| 90% |  |  |  | NS(=O)(=O)Oc1ccc(C(=O)NC23CC4CC(CC(C4)C2)C3)cc1 |
| 88.6% |  |  |  | NS(=O)(=O)Oc1ccc(NC(=O)C23CC4CC(CC(C4)C2)C3)cc1Cl |
| 63.4% |  |  |  | NS(=O)(=O)Oc1ccc2c(ccn2C(=O)C23CC4CC(CC(C4)C2)C3)c1 |
| 62% |  |  |  | NS(=O)(=O)Oc1ccc(NC(=O)C2CCCC2)cc1 |
| 98.3% | 1040 nM | 25.8 nM | 150 nM | NS(=O)(=O)Oc1ccc(C(=O)NC23CC4CC(CC(C4)C2)C3)cc1Cl |
| 58.5% |  |  |  | Cc1cc(OS(N)(=O)=O)ccc1NC(=O)C12CC3CC(CC(C3)C1)C2 |
| 97.2% | 3400 nM | 67.7 nM |  | NS(=O)(=O)Oc1ccc(C(=O)NC23CC4CC(CC(C4)C2)C3)cc1F |
| 93.9% | 5780 nM | 110 nM | 13.6 nM | NS(=O)(=O)Oc1ccc(NC(=O)C23CC4CC(CC(C4)C2)C3)cc1 |
| 52.3% |  |  |  | NS(=O)(=O)Oc1ccc(NC(=O)C2CCCCCC2)cc1 |
| 14.3% |  |  |  | NS(=O)(=O)Oc1ccc2c(ccn2C(=O)C2CCCCC2)c1 |
| 61% |  |  |  | CN(C(=O)C12CC3CC(CC(C3)C1)C2)c1ccc(OS(N)(=O)=O)cc1 |
| 24.6% |  |  |  | NS(=O)(=O)Oc1ccc(NC(=O)c2ccc(Cl)cc2)cc1 |
| -5.3% |  |  |  | NS(=O)(=O)Oc1ccc(CNC(=O)C23CC4CC(CC(C4)C2)C3)cc1 |
|  | 920 nM |  |  | NS(=O)(=O)Oc1ccc2c3c(c(=O)oc2c1)CCCCC3 [IROSUSTAT] |
| 12.9% |  |  |  | NS(=O)(=O)Oc1ccc(NC(=O)c2cccnc2)cc1 |
| 82.7% |  |  |  | NS(=O)(=O)Oc1ccc(NC(=O)C23CC4CC(CC(C4)C2)C3)cc1Br |
| 5.32% |  |  |  | NS(=O)(=O)Oc1ccc(NC(=O)NC23CC4CC(CC(C4)C2)C3)cc1 |
| 25.4% |  |  |  | NS(=O)(=O)Oc1ccc(NC(=O)c2ccccc2)cc1 |
| 94.6% | 4670 nM | 74.1 nM |  | NS(=O)(=O)Oc1ccc(C(=O)NC23CC4CC(CC(C4)C2)C3)cc1Br |
| 53.6% |  |  |  | NS(=O)(=O)Oc1ccc(NC(=O)c2ccc3ccccc3c2)cc1 |
